According to ChEMBL document CHEMBL1143117, “Synthesis and SAR of 2-aryloxy-4-alkoxy-pyridines as potent orally active corticotropin-releasing factor 1 receptor antagonists” (J Med Chem, 2008):
Converted amounts (≈) assume the structure as drawn. One block for each compound: values may come before it.

Columns and labels:
[1] = molecular target: T1, Corticotropin-releasing factor receptor 1 (Rattus norvegicus, UniProt P35353); experiment: Displacement of [125]oCRF from rat cortex CRF1 receptor
T1 sequence (P35353 whole entry): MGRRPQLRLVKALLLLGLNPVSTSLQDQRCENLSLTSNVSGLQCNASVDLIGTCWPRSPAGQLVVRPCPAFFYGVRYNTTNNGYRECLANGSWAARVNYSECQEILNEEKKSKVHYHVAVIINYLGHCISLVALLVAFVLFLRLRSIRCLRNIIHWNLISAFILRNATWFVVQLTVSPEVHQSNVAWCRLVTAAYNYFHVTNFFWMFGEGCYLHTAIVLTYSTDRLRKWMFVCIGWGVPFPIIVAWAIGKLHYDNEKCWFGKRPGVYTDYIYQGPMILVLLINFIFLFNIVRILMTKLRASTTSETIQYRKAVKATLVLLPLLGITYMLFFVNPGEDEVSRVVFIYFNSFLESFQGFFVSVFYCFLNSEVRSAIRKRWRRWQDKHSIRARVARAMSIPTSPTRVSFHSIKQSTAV
Procedure, shortened: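 Rat cortex binding used ¹²⁵I-ovine-CRF as radioligand. pIC50 ± SEM and IC50 are geometric means of at least three experimental runs.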

Rattus norvegicus [2] = experiment: Ex vivo displacement of [125]oCRF from CRF1 receptor in rat cortex at 3.2 mg/kg, sc; format: functional; details: route subcutaneous
Procedure, shortened: (§1)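 Rats received 3.2 mg/kg p.o. or s.c. per line, and cortex and pituitary binding of ¹²⁵I-oCRF was measured 1 h later by one of two methods. Homogenate method: 25 mg wet tissue/mL in PIPES pH 7.0 buffer, 40 pM ligand, 2 h at room temperature, centrifuged, filtered, scintillation counted. Autoradiographic method: male Sprague-Dawley rats (N = 4), 16 µm sections, 60 pM ligand, 1 h at room temperature. Nonspecific binding was set with 1 µM rat/human CRF. Percent inhibition is mean ± SD.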

Rattus norvegicus [3] = experiment: Ex vivo displacement of [125]oCRF from CRF1 receptor in rat pituitary at 3.2 mg/kg, sc; format: functional; details: route subcutaneous; procedure, shortened: as §1
[4] = molecular target: T1, Corticotropin-releasing factor receptor 1; experiment: Antagonist activity at rat cortex CRF1 receptor assessed as inhibition of CRF-stimulated adenylate cyclase activity; format: functional, tissue-based
[5] = molecular target: Corticotropin-releasing factor receptor 1 (Rattus norvegicus) (UniProt P35353); experiment: Inhibition of CRF1 receptor
[6] = Solubility at pH 2; format: physicochemical; details: buffer
Rattus norvegicus [7] = experiment: Ex vivo displacement of [125]oCRF from CRF1 receptor in rat pituitary at 3.2 mg/kg, po; format: functional; procedure, shortened: as §1
[8] = Solubility of the compound; format: physicochemical
Procedure, shortened: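 Kinetic water solubility was measured in an in-house high-throughput assay.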

[9] = Dissociation constant, pKa of the compound; format: physicochemical
Procedure, shortened: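 UV spectrophotometric pKa determination, with the value extrapolated to 0% organic solvent.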

Rattus norvegicus [10] = experiment: Ex vivo displacement of [125]oCRF from CRF1 receptor in rat cortex at 3.2 mg/kg, po; format: functional; procedure, shortened: as §1
Rattus norvegicus [11] = experiment: Attenuation of HPA axis activation in po dosed rat assessed as blockade of oCRF-induced elevation of plasma ACTH; format: functional
Procedure, shortened: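 Rats were dosed orally, then challenged with exogenous oCRF at 4 µg/kg i.v., and plasma ACTH was measured. The MED was judged against CRF alone by one-way ANOVA with Dunnett's post hoc test (N = 12). ID50 (p.o.) was calculated with a confidence interval.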

[12] = Solubility at pH 7; format: physicochemical; details: buffer
[13] = molecular target: T2, Corticotropin-releasing factor receptor 1 (Homo sapiens, UniProt P34998); experiment: Antagonist activity at human CRF1 receptor endogenously expressed in human IMR32 cells; format: functional, cell-based, IMR-32
T2 sequence (P34998 whole entry): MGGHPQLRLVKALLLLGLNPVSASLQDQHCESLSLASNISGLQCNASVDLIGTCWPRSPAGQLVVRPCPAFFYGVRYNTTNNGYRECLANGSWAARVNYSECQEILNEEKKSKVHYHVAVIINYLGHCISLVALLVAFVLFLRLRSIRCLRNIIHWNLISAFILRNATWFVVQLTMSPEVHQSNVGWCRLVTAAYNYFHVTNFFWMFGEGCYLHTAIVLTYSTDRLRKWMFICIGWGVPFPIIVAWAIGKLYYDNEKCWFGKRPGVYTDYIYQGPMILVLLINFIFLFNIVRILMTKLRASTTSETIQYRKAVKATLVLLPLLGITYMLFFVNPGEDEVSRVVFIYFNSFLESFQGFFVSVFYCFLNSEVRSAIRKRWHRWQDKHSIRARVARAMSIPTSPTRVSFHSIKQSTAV

IC50 [1]: 40 nM
Structure (SMILES): CCC(CC)Oc1cc(C)nc(Oc2c(C)cc(C=O)cc2C)c1C

IC50 [1]: 6.8 nM
Ki [4]: 7.6 nM
IC50 [5]: 6.8 nM
solubility [6]: 3 µg/mL (≈ 9.16 µM)
solubility [8]: < 1 µg/mL
pKa [9]: 3.5
solubility [12]: 0.2 µg/mL (≈ 0.611 µM)
Ki [13]: 8.5 nM
Structure (SMILES): CCC(CC)Oc1cc(C)nc(Oc2c(C)cc(C)cc2C)c1C
inhibition in vivo at 3.2 mg/kg (Rattus norvegicus [7]): 72%
inhibition in vivo at 3.2 mg/kg (Rattus norvegicus [10]): 75%
ED50 (Rattus norvegicus [11]; read-out: ID50 (the source's name)): 35 mg/kg
minimal effective dose (Rattus norvegicus [11]; read-out: MED): 10 mg/kg

IC50 [1]: 2 nM
Structure (SMILES): CCC(CC)Oc1cc(C)nc(Oc2c(C)cc(OC)cc2C)c1C
inhibition in vivo at 3.2 mg/kg (Rattus norvegicus [7]): 55%
inhibition in vivo at 3.2 mg/kg (Rattus norvegicus [10]): 75%

IC50 [1]: 2.6 nM
Structure (SMILES): CCC(CC)Oc1cc(C)nc(Oc2c(C)cc(Br)cc2C)c1C
inhibition in vivo at 3.2 mg/kg (Rattus norvegicus [7]): 84%
inhibition in vivo at 3.2 mg/kg (Rattus norvegicus [10]): 47%

IC50 [1]: 40 nM
Structure (SMILES): CCC(CC)Oc1cc(C)nc(Oc2c(C)cc(C(C)(C)O)cc2C)c1C

IC50 [1]: 5.5 nM
Structure (SMILES): CCC(CC)Oc1cc(C)nc(Oc2c(C)cc(Cl)cc2C)c1C
inhibition in vivo at 3.2 mg/kg (Rattus norvegicus [7]): 76%
inhibition in vivo at 3.2 mg/kg (Rattus norvegicus [10]): 66%

IC50 [1]: 1400 nM
Structure (SMILES): CCC(CC)Oc1cc(C)nc(Oc2c(C)cc(O)cc2C)c1C

IC50 [1]: 11 nM
Structure (SMILES): CCc1cc(C)c(Oc2nc(C)cc(OC(CC)CC)c2C)c(C)c1
inhibition in vivo at 3.2 mg/kg (Rattus norvegicus [2]): 55%
inhibition in vivo at 3.2 mg/kg (Rattus norvegicus [3]): 56%

IC50 [1]: 10 nM
solubility [8]: 10 µg/mL (≈ 30.4 µM)
pKa [9]: 4.97
Structure (SMILES): CCC(CC)Oc1cc(C)nc(Oc2c(C)cc(C)nc2C)c1C
inhibition in vivo at 3.2 mg/kg (Rattus norvegicus [2]): 70%
inhibition in vivo at 3.2 mg/kg (Rattus norvegicus [3]): 6%

IC50 [1]: 20 nM
Structure (SMILES): CCOc1cc(C)c(Oc2nc(C)cc(OC(CC)CC)c2C)c(C)c1
inhibition in vivo at 3.2 mg/kg (Rattus norvegicus [7]): 33%
inhibition in vivo at 3.2 mg/kg (Rattus norvegicus [10]): 43%

IC50 [1]: 61 nM
Structure (SMILES): CCC(CC)Oc1cc(C)nc(Oc2c(C)cc(CO)cc2C)c1C
inhibition in vivo at 3.2 mg/kg (Rattus norvegicus [7]): -20%
inhibition in vivo at 3.2 mg/kg (Rattus norvegicus [10]): 42%

IC50 [1]: 12 nM
Structure (SMILES): CCC(CC)Oc1cc(C)nc(Oc2c(C)cc(I)cc2C)c1C
inhibition in vivo at 3.2 mg/kg (Rattus norvegicus [2]): 27%
inhibition in vivo at 3.2 mg/kg (Rattus norvegicus [3]): 72%

IC50 [1]: 32 nM
Structure (SMILES): CCC(CC)Oc1cc(C)nc(Oc2c(C)cc(F)cc2C)c1C

IC50 [1]: 9.8 nM
Structure (SMILES): CCCc1cc(C)c(Oc2nc(C)cc(OC(CC)CC)c2C)c(C)c1
inhibition in vivo at 3.2 mg/kg (Rattus norvegicus [2]): 42%
inhibition in vivo at 3.2 mg/kg (Rattus norvegicus [3]): 34%

IC50 [1]: 3.2 nM
Structure (SMILES): CCC(CC)Oc1cc(C)nc(Oc2c(C)cc(COC)cc2C)c1C
inhibition in vivo at 3.2 mg/kg (Rattus norvegicus [7]): 12%
inhibition in vivo at 3.2 mg/kg (Rattus norvegicus [10]): 57%

The remaining lines, values behind:

Structure (SMILES): CCC(C)Oc1cc(C)nc(Oc2c(C)cc(C)cc2C)c1C (stereo unspecified)
IC50 [1]: 28 nM
inhibition in vivo at 3.2 mg/kg (Rattus norvegicus [2]): 74%
inhibition in vivo at 3.2 mg/kg (Rattus norvegicus [3]): 42%

Structure (SMILES): CCC(CC)Oc1cc(C)nc(Oc2c(C)cc(C)cc2C)c1N
IC50 [1]: 12 nM
inhibition in vivo at 3.2 mg/kg (Rattus norvegicus [2]): 78%
inhibition in vivo at 3.2 mg/kg (Rattus norvegicus [3]): 51%

Structure (SMILES): CCC(CC)Oc1cc(C)nc(Oc2c(C)cc(C)cc2C)c1
IC50 [1]: 150 nM

Structure (SMILES): CCC(CC)Oc1cc(C)nc(Oc2c(C)cc(C)cc2C)c1C(=O)O
IC50 [1]: > 10000 nM

Structure (SMILES): CCC(CC)Oc1cc(C)nc(Oc2c(C)cc(C)cc2C)c1Br
IC50 [1]: 9.8 nM

Structure (SMILES): CCc1c(OC(CC)CC)cc(C)nc1Oc1c(C)cc(C)cc1C
IC50 [1]: 9.1 nM
inhibition in vivo at 3.2 mg/kg (Rattus norvegicus [2]): 57%
inhibition in vivo at 3.2 mg/kg (Rattus norvegicus [3]): 66%

Structure (SMILES): CCC(CC)Oc1cc(C)nc(Oc2c(C)cc(C)cc2C)c1N(C)C
IC50 [1]: 25 nM

Structure (SMILES): CCC(CC)Oc1c(C)c(C)nc(Oc2c(C)cc(C)cc2C)c1C
IC50 [1]: 180 nM

Structure (SMILES): Cc1cc(C)c(Oc2nc(C)cc(OC3CCOC3)c2C)c(C)c1 (stereo unspecified)
IC50 [1]: 100 nM

Structure (SMILES): CCC(CC)Oc1cc(C)nc(Oc2c(C)cccc2C)c1C
IC50 [1]: 110 nM

Structure (SMILES): CCc1cc(OC(CC)CC)c(C)c(Oc2c(C)cc(C)cc2C)n1
IC50 [1]: 86 nM

Structure (SMILES): CCc1c(C)nc(Oc2c(C)cc(C)cc2C)c(C)c1OC(CC)CC
IC50 [1]: > 10000 nM

Structure (SMILES): CCC(CC)Oc1nc(C)cc(Oc2c(C)cc(C)cc2C)c1C
IC50 [5]: 3400 nM

Structure (SMILES): CCC(CC)Oc1cc(C)nc(Oc2c(C)cc(C(N)=O)cc2C)c1C
IC50 [1]: 18 nM
inhibition in vivo at 3.2 mg/kg (Rattus norvegicus [7]): 15%
inhibition in vivo at 3.2 mg/kg (Rattus norvegicus [10]): 33%

Structure (SMILES): CCC(CC)Oc1cc(C)nc(Oc2c(C)cc(OC(C)C)cc2C)c1C
IC50 [1]: 110 nM

Structure (SMILES): CCC(CC)Oc1cc(C)nc(Oc2c(C)cc(C)cc2C)c1C(=O)OC
IC50 [1]: 470 nM

Structure (SMILES): CCC(CC)Oc1cc(C)nc(Oc2c(C)cc(C)cc2C)c1[N+](=O)[O-]
IC50 [1]: 15 nM
inhibition in vivo at 3.2 mg/kg (Rattus norvegicus [2]): 59%
inhibition in vivo at 3.2 mg/kg (Rattus norvegicus [3]): 35%

Structure (SMILES): CCC(COC)Oc1cc(C)nc(Oc2c(C)cc(C)cc2C)c1C (stereo unspecified)
IC50 [1]: 11 nM
inhibition in vivo at 3.2 mg/kg (Rattus norvegicus [2]): 75%
inhibition in vivo at 3.2 mg/kg (Rattus norvegicus [3]): 49%

Structure (SMILES): C/C=C(\CC)Oc1cc(C)nc(Oc2c(C)cc(C)cc2C)c1C (mixture of isomers)
IC50 [1]: 16 nM
inhibition in vivo at 3.2 mg/kg (Rattus norvegicus [2]): 75%
inhibition in vivo at 3.2 mg/kg (Rattus norvegicus [3]): 55%
